# Results gathered from unrelated publications.
# Protocols differ between the studies behind these lines.
SMILES,test,test system,setting,endpoint,result
CNC(=O)c1ccc(-c2cnn3ccc(C(=O)N(C[C@H]4CCC(=O)O4)c4ccc(OC(F)(F)F)cc4)cc23)cc1,,"female C57BL/6 mouse, plasma","oral, 10 mg/kg, 1 h",concentration,31.4 nM
CCOc1ccc2ccc(=O)oc2c1,metabolic stability,"male beagle dog, hepatocytes",1 µM,hepatocyte CLint,> 46.2 µL/min/10⁶ cells
CCOC(=O)c1cc(Cl)cc(NC(=O)c2sc(Cl)cc2S(=O)(=O)N(C)c2ccc(OCC)c(OC)c2)c1,,"male C57BL/6 mouse, brain","intraperitoneal, 10 mg/kg, 1 h",concentration,6.45 ng/g
O=c1ccc2ccc(O)cc2o1,metabolic stability,"dog, liver microsomes",,scaled CLint,1720 mL/min/kg
CN(C)CC#Cc1ccc2[nH]c3c(c2c1)-c1nc(N)ncc1CCC3,,"male CD-1 mouse, plasma","intraperitoneal, 30 mg/kg, 1 h, single dose",concentration,697 ng/mL
O=C1NC(=O)/C(=C/c2ccc3ncnc(N4CCC(F)(F)CC4)c3n2)S1,,,,logP,2.51
Cc1cc2sc(N)nc2c2cccnc12,,"female BALB/c mouse, plasma","intraperitoneal, 30 mg/kg, 24 h, single dose",concentration,32.7 ng/mL
O=C1NC(=O)/C(=C/c2ccc3ncnc(N4CCCCC4)c3n2)S1,,,,logP,2.33
CN(C(=O)c1ccn2ncc(-c3ccc(C(N)=O)cc3)c2c1)c1ccc(C#N)cn1,,"female C57BL/6 mouse, plasma","oral, 10 mg/kg, 4 h",concentration,519 nM
COc1cc(N2CCC(N3CCN(C)CC3)CC2)ccc1Nc1ncc(Cl)c(Nc2ccccc2P(C)(C)=O)n1,,,,logP,2.69
CCN1CCN(C(=O)c2ccc(-n3nc(-c4cccnc4)c4c3-c3sc(NC(C)=O)nc3CC4)cc2)CC1,,,,logP,3.16
CCOC(=O)CN(C(=O)c1ccn2ncc(-c3ccc(C(=O)NC)cc3)c2c1)c1ccc(Cl)cc1,,"female C57BL/6 mouse, plasma","oral, 10 mg/kg, 4 h",concentration,150 nM
CCN1CCN(Cc2ccc(NC(=O)c3ccc(C)c(NC(=O)c4cncc(-c5cccs5)c4)c3)cc2C(F)(F)F)CC1,,"mouse, plasma","intraperitoneal, 20 mg/kg, single dose",half-life,2.52 h
